We go through six molecules from ChEMBL document CHEMBL3351538, “Complete stereochemistry and preliminary structure-activity relationship of rakicidin A, a hypoxia-selective cytotoxin from Micromonospora sp” (J Nat Prod, 2014).

What is called IC50 is the midpoint of a concentration-inhibition curve.

Some results are limits rather than exact numbers.

Experiment [1] can be described thus: Cytotoxicity against human PANC1 cells under hypoxic condition […] by crystal violet method. Type of experiment: functional, cell-based. The following applies: PANC-1. The method in brief: (§1)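 HCT-8 or PANC-1 cells seeded at 2 × 10^4 per well in duplicate plates and preincubated 24 h to adhere. Serially diluted samples added, then cultures held 2 d either normoxic (5% CO2) or hypoxic (1% O2, modular chamber with oxygen indicator). Viability read by crystal violet staining under normoxic conditions.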

Experiment [2] is described as follows: Cytotoxicity against human HCT8 cells under hypoxic condition […] by crystal violet method. Type of experiment: functional, cell-based. The following applies: HCT-8. Put shortly:
as §1

The nature of experiment [3]: Cytotoxicity against human PANC1 cells under normoxic condition after 2 days by crystal violet method. The conditions noted are these: PANC-1, 2 d.
In the next experiment the test system is HCT-8. Put plainly: Selectivity index, ratio of IC50 for human HCT8 cells under normoxic condition to IC50 for human HCT8 cells under hypoxic condition. Type of experiment: functional.
A short description of experiment [4]: Cytotoxicity against human HCT8 cells under normoxic condition after 2 days by crystal violet method. The following applies: HCT-8, 2 d.
A further experiment deals with PANC-1. In words: Selectivity index, ratio of IC50 for human PANC1 cells under normoxic condition to IC50 for human PANC1 cells under hypoxic condition. Type of experiment: functional.

Turning to `CC(C)CCCCCCCCCCC[C@@H](C)[C@H](O)[C@H](C)C(=O)NC(C)CCC(=O)N(C)CC(=O)N[C@@H](C(=O)O)[C@@H](O)C(N)=O` (stereo not given in full), the half-inhibitory concentration (IC50) in experiment [1] is more than 80 µM; in experiment [2] it was 63.4 µM; in experiment [3], 27.4 µM; in experiment [4] it was 33.9 µM. The “Ratio IC50” value in the experiment with HCT-8 was 0.54.

In the case of `C=C1/C=C/C(=O)N(C)CC(=O)NC(C(O)C(N)=O)C(=O)OC(C(C)CCCCCCCCCCCCC(C)C)C(C)C(=O)N1` (stereo not given), the 50% inhibitory concentration (IC50) was 0.71 µM in experiment [1], 0.21 µM in experiment [2], 3.1 µM in experiment [3] and 2.1 µM in experiment [4]. Further, the “Ratio IC50” value stood at 10 in the experiment with HCT-8 and 4.3 in the experiment on PANC-1.

With `C=C1/C=C/C(=O)N(C)CC(=O)N[C@H]([C@@H](O)C(N)=O)C(=O)O[C@@H]([C@H](C)CCCCCCCCCCCC(C)C)[C@H](C)C(=O)N1`, the IC50 in experiment [1] was 0.37 µM; in experiment [2], 0.3 µM; in experiment [3], 2.3 µM; in experiment [4], 3.9 µM. For the same molecule, the entries for the “Ratio IC50” value in the experiment with HCT-8 and with PANC-1 were 12.8 and 6.3, respectively.

As for `COc1cccc2c1C(=O)c1c(O)c3c(c(O)c1C2=O)C[C@@](O)(C(=O)CO)C[C@@H]3O[C@H]1C[C@H](N)[C@H](O)[C@H](C)O1` [DOXORUBICIN], the concentration for half-maximal inhibition (IC50) in experiment [1] was 5.4 µM; in experiment [2], 19.6 µM; in experiment [3], 1.1 µM; in experiment [4] it was 2.4 µM. Moreover, the results for the “Ratio IC50” value in the experiment with HCT-8 and in the experiment with PANC-1 were 0.12 and 0.21, respectively.

Regarding `CC(C)CCCCCCCCCCC[C@@H](C)[C@@H]1OC(=O)[C@@H]([C@@H](O)C(N)=O)NC(=O)CN(C)C(=O)CCC(C)NC(=O)[C@H]1C` (stereo not given in full), the IC50 stood at 75.4 µM in experiment [1], 6.5 µM in experiment [2], 19.3 µM in experiment [3] and 27.7 µM in experiment [4]. Also, the entries for the “Ratio IC50” value in the experiment on HCT-8 and in the experiment on PANC-1 were 4.3 and 0.26, respectively.

For the molecule `C=C1/C=C/C(=O)N(C)CC(=O)N[C@H]([C@@H](O)C(N)=O)C(=O)O[C@@H]([C@H](C)CCCCCCCCCCCCCC(C)C)[C@H](C)C(=O)N1`, the IC50 in experiment [1] worked out at 4.7 µM; in experiment [2] it was 1.8 µM; in experiment [3], 17.9 µM; in experiment [4] it was 9.4 µM. The “Ratio IC50” value amounted to 5.2 in the experiment with HCT-8 and 3.8 with PANC-1.
